Source: ChEMBL document CHEMBL1132481 (J Med Chem, 1999)

What was measured:
[1] = target: T1, Sodium-dependent dopamine transporter (Rattus norvegicus, UniProt P23977); test: Inhibitory potency against [3H]DA uptake […]
In short: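 Rat striatal S1 fraction (CO2-anesthetized rats) diluted in Krebs-phosphate buffer (pH 7.4, O2/CO2-equilibrated, with pargyline and ascorbate). Preincubated with drug 10 min at 37 °C, then [3H]DA for 2.0 min. Nonspecific uptake measured at 0 °C. Stopped with chilled buffer and GF/C filtration, then scintillation counting. IC50 from usually five concentrations, each in duplicate.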

[2] = target: T1, Sodium-dependent dopamine transporter; test: Inhibitory potency against dopamine (DA) transporter using [3H]WIN-35428 (WIN-) binding assay.
[3] = target: Norepinephrine transporter (Rattus norvegicus, UniProt Q9WTR4); test: Selectivity for the norepinephrine transporter using [3H]nisoxetine binding assay
In short: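 Norepinephrine transporter binding used 8 mg frontal cortex from male Sprague–Dawley rats with 0.5 nM [3H]nisoxetine. Incubated 60 min. Nonspecific binding defined with 1 μM desipramine. Ice-cold washes through PEI-soaked GF/B filters.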

[4] = target: Sodium-dependent serotonin transporter (Rattus norvegicus, UniProt P31652); test: Selectivity for the Serotonin transporter using [3H]paroxetine binding assay
In short: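 Serotonin transporter binding used 1.5 mg hindbrain from male Sprague–Dawley rats with 0.2 nM [3H]paroxetine. Buffer was 50 mM Tris, 120 mM NaCl, 0.5 mM KCl, pH 7.4. Incubated 90 min at room temperature. Nonspecific binding defined with 1 μM citalopram. Ice-cold washes through PEI-soaked GF/B filters.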

[5] = target: Monoamine transporters; serotonin & dopamine (Rattus norvegicus) (UniProt P31652+P23977); test: Ratio of IC50 of 5-HT (serotonin transporter) to IC50 of DA (dopamine transporter); type: protein assay
[6] = target: Monoamine transporters; Norepininephrine & dopamine (Rattus norvegicus) (UniProt P23977+Q9WTR4); test: Ratio of IC50 of NE (norepinephrine transporter) to IC50 of DA (dopamine transporter); type: protein assay

Sequence of Sodium-dependent serotonin transporter (P31652 whole entry): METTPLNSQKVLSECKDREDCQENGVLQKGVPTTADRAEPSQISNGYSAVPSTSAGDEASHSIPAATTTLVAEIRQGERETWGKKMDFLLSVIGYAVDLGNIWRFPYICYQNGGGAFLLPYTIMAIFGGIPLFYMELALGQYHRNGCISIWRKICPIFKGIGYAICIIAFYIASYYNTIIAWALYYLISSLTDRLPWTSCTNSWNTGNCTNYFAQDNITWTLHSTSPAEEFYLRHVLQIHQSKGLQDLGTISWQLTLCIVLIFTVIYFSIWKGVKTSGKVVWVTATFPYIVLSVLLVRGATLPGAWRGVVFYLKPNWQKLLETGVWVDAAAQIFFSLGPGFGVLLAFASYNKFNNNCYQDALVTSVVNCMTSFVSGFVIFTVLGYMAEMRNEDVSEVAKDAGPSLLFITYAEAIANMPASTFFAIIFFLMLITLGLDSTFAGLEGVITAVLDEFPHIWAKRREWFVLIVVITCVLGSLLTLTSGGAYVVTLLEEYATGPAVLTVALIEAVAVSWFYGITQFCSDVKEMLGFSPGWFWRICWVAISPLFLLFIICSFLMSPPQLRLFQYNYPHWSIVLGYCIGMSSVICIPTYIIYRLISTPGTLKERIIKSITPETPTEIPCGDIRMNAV
Sequence of Norepinephrine transporter (Q9WTR4 whole entry): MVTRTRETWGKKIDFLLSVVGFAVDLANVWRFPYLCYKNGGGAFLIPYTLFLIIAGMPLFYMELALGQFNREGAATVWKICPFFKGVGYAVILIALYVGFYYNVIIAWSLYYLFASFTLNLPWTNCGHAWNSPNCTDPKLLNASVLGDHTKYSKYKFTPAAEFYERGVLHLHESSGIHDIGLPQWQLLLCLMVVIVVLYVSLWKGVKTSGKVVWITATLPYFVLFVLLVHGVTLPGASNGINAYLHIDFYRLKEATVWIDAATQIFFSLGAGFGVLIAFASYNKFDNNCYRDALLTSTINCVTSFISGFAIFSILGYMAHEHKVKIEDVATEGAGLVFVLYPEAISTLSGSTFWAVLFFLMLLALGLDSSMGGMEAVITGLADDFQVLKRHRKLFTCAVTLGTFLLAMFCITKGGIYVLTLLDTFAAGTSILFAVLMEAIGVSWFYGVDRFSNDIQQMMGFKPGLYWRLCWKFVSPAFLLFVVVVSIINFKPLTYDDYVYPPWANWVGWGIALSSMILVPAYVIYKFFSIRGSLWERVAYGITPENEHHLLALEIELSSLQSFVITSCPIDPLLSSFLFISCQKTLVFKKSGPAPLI
Sequence of Monoamine transporters; serotonin & dopamine (Rattus norvegicus) (P23977 whole entry, looked up): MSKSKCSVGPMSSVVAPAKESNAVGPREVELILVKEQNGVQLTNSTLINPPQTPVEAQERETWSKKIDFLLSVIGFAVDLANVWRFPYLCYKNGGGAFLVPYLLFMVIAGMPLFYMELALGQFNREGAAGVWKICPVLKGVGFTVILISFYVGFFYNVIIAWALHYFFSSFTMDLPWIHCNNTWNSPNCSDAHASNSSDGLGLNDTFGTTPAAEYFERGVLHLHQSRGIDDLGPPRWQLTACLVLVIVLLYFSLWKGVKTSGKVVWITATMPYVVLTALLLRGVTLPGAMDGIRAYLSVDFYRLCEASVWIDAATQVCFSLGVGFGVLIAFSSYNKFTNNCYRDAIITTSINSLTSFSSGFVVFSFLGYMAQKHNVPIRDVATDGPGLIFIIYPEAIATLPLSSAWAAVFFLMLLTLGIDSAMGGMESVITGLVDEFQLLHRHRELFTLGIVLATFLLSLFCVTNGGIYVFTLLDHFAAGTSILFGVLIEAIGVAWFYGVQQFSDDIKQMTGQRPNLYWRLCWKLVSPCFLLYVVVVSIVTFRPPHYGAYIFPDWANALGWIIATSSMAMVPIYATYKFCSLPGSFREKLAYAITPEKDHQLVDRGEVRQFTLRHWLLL
Sequence of Monoamine transporters; serotonin & dopamine (Rattus norvegicus) (P31652 whole entry, looked up): as the sequence (P31652 whole entry) above
T1 sequence (P23977 whole entry): as the sequence (P23977 whole entry, looked up) above

Row | SMILES | IC50 [1] | IC50 [2] | IC50 [3] | IC50 [4] | Ratio [5] | Ratio [6]
1 | CN(C)C1C2CCC(CC2=O)C1c1ccccc1 (stereo in doubt; 6) [listing 1 of 2 here] | 9.14 µM | 4.01 µM | 4.12 µM | 31.4 µM |  | 
2 | CC(=O)OC1CC2CCC1C(N(C)C)C2c1ccccc1 (stereo in doubt; 17) [listing 1 of 2 here] | 75 µM | 45.6 µM | 46.8 µM | 22.8 µM |  | 
3 | CN(C)C1C2CCC(CC2O)C1c1ccccc1 (stereo in doubt; 8) [listing 1 of 2 here] |  |  |  |  | 11 | 3.5
4 | CN(C)C1C2CCC(CC2OC(=O)c2ccccc2)C1c1ccccc1 (stereo in doubt; 19) [listing 1 of 2 here] |  |  |  |  | 0.83 | 1.8
5 | CN(C)CC1C2CCC(CC2)C1c1ccc(Cl)c(Cl)c1 (stereo not drawn) |  |  | 0.096 µM | 0.261 µM |  | 
6 | CN(C)C1C2CCC(CC2OC(=O)c2ccccc2)C1c1ccccc1 (stereo in doubt; 19) [listing 2 of 2 here] | 8.24 µM | 2.27 µM | 4.19 µM | 1.88 µM |  | 
7 | COC(=O)[C@H](c1ccccc1)[C@H]1CCCCN1 [DEXMETHYLPHENIDATE] |  |  | 0.989 µM | 224 µM |  | 
8 | CC(=O)OC1CC2CCC1C(N(C)C)C2c1ccccc1 (stereo in doubt; 9) [listing 1 of 2 here] | 4.93 µM | 5.33 µM | 0.535 µM | 2.45 µM |  | 
9 | CN(C)C1C2CCC(CC2OC(=O)c2ccccc2)C1c1ccccc1 (stereo in doubt; 12) [listing 1 of 2 here] |  |  |  |  | 41 | 5.4
10 | CC(=O)OC1CC2CCC1C(N(C)C)C2c1ccccc1 (stereo in doubt; 10) [listing 1 of 2 here] |  |  |  |  | 14 | 4.5
11 | CN(C)C1C2CCC(CC2=O)C1c1ccccc1 (stereo in doubt; 6) [listing 2 of 2 here] |  |  |  |  | 7.8 | 1
12 | CC(=O)OC1CC2CCC1C(N(C)C)C2c1ccccc1 (stereo in doubt; 10) [listing 2 of 2 here] | 25.8 µM | 12.2 µM | 55.4 µM | 176 µM |  | 
13 | CN(C)C1C2CCC(CC2O)C1c1ccccc1 (stereo in doubt; 15) [listing 1 of 2 here] | 23 µM | 9.92 µM | 34.4 µM | > 100 µM |  | 
14 | CN(C)C1C2CCC(CC2=O)C1c1ccccc1 (stereo in doubt; 13) [listing 1 of 2 here] | 24.7 µM | 10.3 µM | 10.6 µM | 61.2 µM |  | 
15 | CN(C)C1C2CCC(CC2O)C1c1ccccc1 (stereo in doubt; 8) [listing 2 of 2 here] | 2.81 µM | 2.04 µM | 7.23 µM | 21.8 µM |  | 
16 | CC(=O)OC1CC2CCC1C(N(C)C)C2c1ccccc1 (stereo in doubt; 9) [listing 2 of 2 here] |  |  |  |  | 0.46 | 0.1
17 | CN(C)C1C2CCC(CC2O)C1c1ccccc1 (stereo in doubt; 15) [listing 2 of 2 here] |  |  |  |  | > 10 | 3.5
18 | CN(C)C1C2CCC(CC2O)C1c1ccccc1 (stereo in doubt; 14) [listing 1 of 2 here] | 10.9 µM | 7.04 µM | 7.73 µM | 12.3 µM |  | 
19 | CN(C)C1C2CCC(CC2O)C1c1ccccc1 (stereo in doubt; 7) [listing 1 of 2 here] |  |  |  |  | 4.7 | 0.85
20 | CC(=O)OC1CC2CCC1C(N(C)C)C2c1ccccc1 (stereo in doubt; 17) [listing 2 of 2 here] |  |  |  |  | 0.5 | 1
21 | CC(=O)OC1CC2CCC1C(N(C)C)C2c1ccccc1 (stereo in doubt; 16) [listing 1 of 2 here] | 16.3 µM | 13.6 µM | 10.4 µM | 4.77 µM |  | 
22 | CN(C)C1C2CCC(CC2=O)C1c1ccccc1 (stereo in doubt; 13) [listing 2 of 2 here] |  |  |  |  | 5.9 | 1
23 | CN(C)C1C2CCC(CC2OC(=O)c2ccccc2)C1c1ccccc1 (stereo in doubt; 18) [listing 1 of 2 here] | 4.84 µM | 2.2 µM | 7.38 µM | 0.76 µM |  | 
24 | CN(C)C1C2CCC(CC2OC(=O)c2ccccc2)C1c1ccccc1 (stereo in doubt; 18) [listing 2 of 2 here] |  |  |  |  | 0.35 | 3.4
25 | CC(=O)OC1CC2CCC1C(N(C)C)C2c1ccccc1 (stereo in doubt; 16) [listing 2 of 2 here] |  |  |  |  | 0.35 | 0.76
26 | CN(C)C1C2CCC(CC2OC(=O)c2ccccc2)C1c1ccccc1 (stereo in doubt; 11) [listing 1 of 2 here] |  |  |  |  | 0.15 | 0.65
27 | CN(C)C1C2CCC(CC2O)C1c1ccccc1 (stereo in doubt; 7) [listing 2 of 2 here] | 4.45 µM | 1.77 µM | 1.51 µM | 8.38 µM |  | 
28 | CN(C)C1C2CCC(CC2OC(=O)c2ccccc2)C1c1ccccc1 (stereo in doubt; 11) [listing 2 of 2 here] | 0.372 µM | 0.358 µM | 0.225 µM | 0.053 µM |  | 
29 | CN(C)C1C2CCC(CC2O)C1c1ccccc1 (stereo in doubt; 14) [listing 2 of 2 here] |  |  |  |  | 1.7 | 1.1
30 | CN(C)C1C2CCC(CC2OC(=O)c2ccccc2)C1c1ccccc1 (stereo in doubt; 12) [listing 2 of 2 here] | 0.687 µM | 0.27 µM | 1.47 µM | 11.1 µM |  | 
